Source: ChEMBL document CHEMBL4177719, “Synthesis and evaluation of biaryl derivatives for structural characterization of selective monoamine oxidase B inhibitors toward Parkinson's disease therapy” (Bioorg Med Chem, 2018)
Active and inactive are the calls of the source. No cut-off for these calls is given here.

How the values were obtained:
[1] = target: T1, Amine oxidase [flavin-containing] B (Homo sapiens, UniProt P27338); assay: Inhibition of recombinant human MAO-B using benzylamine as substrate preincubated for 15 mins followed by substrate addition measured after 20 mins by amplex red reagent based spectrophotometric assay
T1 sequence (P27338 whole entry): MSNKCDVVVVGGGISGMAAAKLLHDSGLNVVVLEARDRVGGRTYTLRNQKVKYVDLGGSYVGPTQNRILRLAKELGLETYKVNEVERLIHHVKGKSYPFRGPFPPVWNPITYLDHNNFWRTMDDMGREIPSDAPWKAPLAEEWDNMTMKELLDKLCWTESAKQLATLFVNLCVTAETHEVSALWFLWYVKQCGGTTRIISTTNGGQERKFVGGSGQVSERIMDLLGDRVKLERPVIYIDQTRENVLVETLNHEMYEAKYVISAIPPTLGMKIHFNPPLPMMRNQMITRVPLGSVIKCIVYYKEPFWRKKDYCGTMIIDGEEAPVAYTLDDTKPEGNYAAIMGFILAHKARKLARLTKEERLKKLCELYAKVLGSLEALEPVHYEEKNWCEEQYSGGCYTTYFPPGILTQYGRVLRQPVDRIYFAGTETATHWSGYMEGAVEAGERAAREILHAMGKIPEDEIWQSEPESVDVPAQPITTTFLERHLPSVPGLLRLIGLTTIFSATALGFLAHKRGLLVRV

[2] = target: T2, Amine oxidase [flavin-containing] A (Homo sapiens, UniProt P21397); assay: Inhibition of recombinant human MAO-A using p-tyramine as substrate preincubated for 15 mins followed by substrate addition measured after 20 mins by amplex red reagent based spectrophotometric assay
T2 sequence (P21397 whole entry): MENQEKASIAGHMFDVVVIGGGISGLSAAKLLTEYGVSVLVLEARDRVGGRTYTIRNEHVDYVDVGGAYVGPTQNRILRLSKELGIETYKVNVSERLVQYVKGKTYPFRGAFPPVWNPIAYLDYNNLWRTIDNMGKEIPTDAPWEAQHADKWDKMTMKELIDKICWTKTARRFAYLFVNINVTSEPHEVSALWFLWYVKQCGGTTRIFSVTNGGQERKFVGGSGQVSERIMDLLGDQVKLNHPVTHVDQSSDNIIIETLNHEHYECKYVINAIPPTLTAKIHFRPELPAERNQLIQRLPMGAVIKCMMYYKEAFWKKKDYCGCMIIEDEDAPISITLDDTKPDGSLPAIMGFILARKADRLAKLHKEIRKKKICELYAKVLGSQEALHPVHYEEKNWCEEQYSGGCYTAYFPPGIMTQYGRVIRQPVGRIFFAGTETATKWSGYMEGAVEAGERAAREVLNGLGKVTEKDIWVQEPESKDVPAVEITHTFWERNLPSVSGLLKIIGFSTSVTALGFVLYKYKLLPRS
Outline: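 Recombinant human MAO-A with compounds at final 10⁻⁵–10 µM, preincubated 15 min at 37 °C in 50 mM sodium phosphate, pH 7.4. Reaction started by adding 200 µM Amplex Red, 2 U/mL horseradish peroxidase and 2 mM p-tyramine. IC50 came from dose-response curves in quadruplicate, as mean ± S.E.M.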

Homo sapiens = species on record: Homo sapiens; assay: Selectivity index, ratio of IC50 for recombinant human MAO-A to IC50 for recombinant human MAO-B
[3] = target: T1, Amine oxidase [flavin-containing] B; assay: Competitive inhibition of recombinant human MAO-B assessed as Vmax for substrate using varying level of benzylamine substrate preincubated for 15 mins followed by substrate addition measured after 20 mins by Lineweaver-Burk plot analysis
Outline: (§1)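 Recombinant human MAO-B with benzylamine at 0.065, 0.125, 0.25, 0.5, 1, 2 and 4 mM, with inhibitor at 0, 0.3, 1 and 3 nM. Amplex Red/HRP H2O2-coupled fluorescence in 50 mM sodium phosphate pH 7.4 at 37 °C. Initial rates taken from progression curves; Lineweaver-Burk double-reciprocal analysis.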

[4] = target: T1, Amine oxidase [flavin-containing] B; assay: Competitive inhibition of recombinant human MAO-B using varying level of benzylamine substrate preincubated for 15 mins followed by substrate addition measured after 20 mins by Lineweaver-Burk plot analysis; outline: as §1
Mus musculus [5] = assay: Anti-parkinson's activity in MPTP-induced C57Bl/6 mouse model of Parkinson's disease assessed as restoration of MPTP-induced weight loss at 30 mg/kg, po administered for 3 consecutive days; type: functional, organism-based
Outline: (§2)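 Male C57Bl/6 mice, 10 weeks old, 23–25 g (n = 5-8 per group). MPTP-HCl 20 mg/kg i.p., given as 4 injections at 2 h intervals. Drug 30 mg/kg/day p.o. for 3 consecutive days spanning MPTP dosing. Vehicle was 12.5% castor oil/ethanol (equal parts) in distilled water. Saline-treated controls.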

Mus musculus [6] = assay: Anti-parkinson's activity in MPTP-induced C57Bl/6 mouse model of Parkinson's disease assessed as restoration of motor ability by measuring ascending ability to reach stable position at 30 mg/kg, po administered for 3 consecutive days measured 6 days after MPTP injection by coathanger method; type: functional, organism-based; outline: as §2
Mus musculus [7] = assay: (§3) Anti-parkinson's activity in MPTP-induced C57Bl/6 mouse model of Parkinson's disease assessed as restoration of motor ability at 30 mg/kg, po administered for 3 consecutive days measured 6 days after MPTP injection by vertical grid test; type: functional, organism-based; outline: as §2
Mus musculus [8] = assay: Restoration of MPTP-induced tyrosine hydroxylase enzyme activity loss in C57Bl/6 mouse assessed as enzyme activity loss in DAergic neurons of substantia nigra pars compacta at 30 mg/kg, po administered for 3 consecutive days measured 6 days after MPTP injection by DAB staining based microscopic method; type: functional; outline: as §2
Mus musculus [9] = assay: as §3, with “MPTP-induced reduction in TH-immunoreactive fiber density in striatum” for “motor ability”, “DAB staining based microscopic method” for “vertical grid test”; type: functional, organism-based; outline: as §2

Row | IC50 [1] [nM] | IC50 [2] [nM] | Ratio IC50 (Homo sapiens) | Compound | further results
1 | 3320 | > 100000 | > 30 | Nc1ccc(OCc2ccc(F)cc2)cc1 | 
2 | 175 | > 30000 | > 170 | COc1cccc(COc2ccc(CN)cc2)c1 | 
3 | 3230 | > 100000 | > 31 | NCc1ccc(OCc2ccccc2)cc1 | 
4 | 642 | > 100000 | > 150 | NC(=O)c1ccc(OCc2ccc(C(F)(F)F)cc2)cc1 | 
5 | 1460 | > 100000 | > 68 | NCc1ccc(OCc2ccccc2F)cc1 | 
6 | 1050 | > 100000 | > 95 | NC(=O)c1ccc(OCc2ccccc2F)cc1 | 
7 | 271 | > 100000 | > 360 | NC(=O)c1ccc(OCc2ccc(F)cc2)cc1 | 
8 | 402 | > 100000 | > 240 | Nc1ccc(OCc2ccc(C(F)(F)F)cc2)cc1 | 
9 | > 10000 | > 10000 |  | COc1ccc(CN[C@@H](C)C(N)=O)cc1 | 
10 | 387 | > 100000 | > 250 | NCc1ccc(OCc2cccc(C(F)(F)F)c2)cc1 | 
11 | 2020 | > 100000 | > 49 | NC(=O)c1ccc(OCc2ccccc2C(F)(F)F)cc1 | 
12 | > 10000 | > 100000 |  | Nc1ccc(OCc2ccccc2C(F)(F)F)cc1 | 
13 | 440 | > 30000 | > 68 | NCc1ccc(OCc2ccc(Cl)cc2)cc1 | 
14 | 3150 | > 100000 | > 32 | NCc1ccc(OCc2ccccc2C(F)(F)F)cc1 | 
15 | 16 |  |  | CC(=O)N[C@H]1CC(=O)N(c2ccc(OCc3cccc(F)c3)cc2)C1 [SEMBRAGILINE] | 
16 | 1110 | > 100000 | > 90 | NC(=O)c1ccc(OCc2cccc(C(F)(F)F)c2)cc1 | 
17 | 257 | > 100000 | > 380 | NCc1ccc(OCc2cccc(Cl)c2)cc1 | 
18 | 452 | > 100000 | > 220 | NCc1ccc(OCc2ccc(F)cc2)cc1 | 
19 | 1550 | > 100000 | > 65 | NC(=O)c1ccc(OCc2cccc(F)c2)cc1 | 
20 | 1510 | > 100000 | > 66 | Nc1ccc(OCc2cccc(C(F)(F)F)c2)cc1 | 
21 | 283 | > 100000 | > 350 | COc1ccc(COc2ccc(CN)cc2)cc1 | 
22 | 926 | > 100000 | > 100 | NCc1ccc(OCc2cccc(F)c2)cc1 | 
23 | 136 | > 100000 | > 730 | NCc1ccc(OCc2ccc(C(F)(F)F)cc2)cc1 | 
24 | 2480 | > 100000 | > 40 | Nc1ccc(OCc2cccc(F)c2)cc1 | 
25 | > 10000 | > 30000 |  | Nc1ccc(OCc2ccccc2F)cc1 | 

Row | Compound | IC50 [1] [nM] | IC50 [2] [nM] | Ratio IC50 (Homo sapiens) | further results
26 | NCCc1ccc(-c2cccc(C(F)(F)F)c2)cc1 | 1570 | > 10000 | > 6.4 | 
27 | COc1cccc(COc2ccc(CCN)cc2)c1 | 305 | > 10000 | > 33 | 
28 | NCCc1ccc(-c2ccc(C(F)(F)F)cc2)cc1 | 41 | > 10000 | > 240 | 
29 | Cl.NCCc1ccc(OCc2ccc(C(F)(F)F)cc2)cc1 | 9 | > 100000 | > 11000 | Vmax [3]: 5.86 ×10⁷ U/min; Ki [4]: 6.88 nM; Activity (Mus musculus [5]): Active; Activity (Mus musculus [6]): Active; Activity (Mus musculus [7]): Active; Activity (Mus musculus [8]): 38%; Activity (Mus musculus [9]): Active
30 | COc1cccc(-c2ccc(CCN)cc2)c1 | 5000 | > 10000 | > 1.9 | 
31 | NCCc1ccc(OCc2cccc(Cl)c2)cc1 | 62 | > 100000 | > 1600 | 
32 | NCCc1ccc(OCc2ccc(Cl)cc2)cc1 | 59 | > 100000 | > 1600 | 
33 | NCCc1ccc(-c2cccc(Cl)c2)cc1 | 2110 | > 10000 | > 4.7 | 
34 | COc1ccc(-c2ccc(CCN)cc2)cc1 | 5760 | > 10000 | > 1.7 | 
35 | NCCc1ccc(OCc2ccccc2Cl)cc1 | 2850 | > 10000 | > 3.5 | 
36 | NCCc1ccc(-c2ccc(Cl)cc2)cc1 | 625 | > 10000 | > 16 | 
37 | NCCc1ccc(OCc2ccccc2F)cc1 | 396 | > 10000 | > 25 | 
38 | NCCc1ccc(-c2cccc(F)c2)cc1 | > 10000 | > 10000 |  | 
39 | NCCc1ccc(-c2ccccc2Cl)cc1 | 8340 | > 10000 | > 1.2 | 
40 | NCCc1ccc(-c2ccccc2F)cc1 | > 10000 | > 10000 |  | 
41 | NCCc1ccc(OCc2cccc(F)c2)cc1 | 193 | > 100000 | > 510 | 
42 | NCCc1ccc(OCc2cccc(C(F)(F)F)c2)cc1 | 110 | > 100000 | > 900 | 
43 | NCCc1ccc(-c2ccc(F)cc2)cc1 | 6810 | > 10000 | > 1.5 | 
44 | NCCc1ccc(OCc2ccc(F)cc2)cc1 | 109 | > 100000 | > 910 | 
45 | NCCc1ccc(OCc2ccccc2C(F)(F)F)cc1 | 1800 | > 100000 | > 55 | 
